In the library only some 1.2% were active in any assay of this set; here they are far more common.
ARNT-TACC3 inh = disruptors of ARNT/TACC3 protein interaction, primary screen, biochemical, AlphaScreen, single concentration | 390,000 compounds, 0.66% hits | AID 623870, 2012 | AlphaScreen His-ARNT PAS-B/GST-TACC3 binding, luminescence; TACC3 fragment carries E629A point mutation | inhibition, % at 9.99 µM | Transforming acidic coiled-coil-containing protein 3 (Homo sapiens), Q9Y6A5;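 active = mean inhibition of replicates at least 50% and at least half of replicates each reaching 50%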;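 also: 0% = complete ARNT plus TACC3 wells and 100% = ARNT alone without TACC3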
CAL PDZ FP-1 = untagged CAL PDZ binding inhibitors, primary screen, biochemical, fluorescence polarization, HTS | Golgi-associated PDZ and coiled-coil motif-containing protein (Homo sapiens), Q9HD26 | purified CAL PDZ, TMR-peptide fluorescence polarization, 1 h | inhibition, % at 24.9 µM | 300,000 compounds, 0.92% hits | AID 602252, 2012;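 active = mean inhibition of at least 30% with at least half of replicates also reaching 30%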;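 also: 0% = DMSO neutral control and 100% = excess unlabeled competitor peptide PRC23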
CAL PDZ FP-2 = CAL PDZ peptide-binding inhibitors, primary screen, biochemical, fluorescence polarization, Cer-tagged CAL PDZ, HTS | Golgi-associated PDZ and coiled-coil motif-containing protein (Homo sapiens), Q9HD26 | purified CAL PDZ, TMR-peptide fluorescence polarization, 1 h | inhibition, % at 20 µM | 330,000 compounds, 0.02% hits;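 active = highest replicate inhibition of at least 40%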;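 also: plate controls were DMSO neutral control wells for no effect and unlabeled competitor peptide control wells for full effect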
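System: purified tagged CAL PDZ domain construct (CerCALP). Schedule: 1 h incubation at room temperature before polarization reading. Medium: 25 mM sodium phosphate pH 7.4, 150 mM NaCl, TCEP, IgG, Thesit. Read-out: percent inhibition from loss of millipolarization. Measured by: FP readout, S and P plane fluorescence. Probe or stimulus: fluorescent TMR peptide probe.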
AlphaScreen ctr = AlphaScreen signal interference compounds, dose response, artefact control for ARNT-TACC3 interaction inhibitor project, biochemical, luminescence, cherry-pick; shares compounds with ARNT-TACC3 inh; His-ARNT PASB-GST AlphaScreen artifact counter-screen; AC50, µM (titrated, usually from 68 µM), for the others: at the top dose activity change, negative = signal decrease; 1,200 compounds, 50% hits; AID 651705, 2012;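 active = every separate test run was called active for a drop in luminescence, with AC50 within twice the top valid dose, actives reach about 71 µM in these data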
The depositor's hits bear a star; . = no result given; [ ] = dose if it differs, or a comment.

SMILES	ARNT-TACC3 inh	CAL PDZ FP-1	CAL PDZ FP-2	AlphaScreen ctr
C[C@H]1CN([C@@H](C)CO)C(=O)c2cccc(NC(=O)Nc3cccc4ccccc34)c2O[C@@H]1CN(C)S(=O)(=O)c1ccc(Cl)cc1	53*	.	.	25µM*
Cc1oc(/C=N/NC(=O)CC2(C)OCCO2)cc1Br	-2	-5	0	.
COC(=O)C(CC#Cc1ccc2c(c1)[C@]1(C(=O)N2)[C@H](c2ccc(O)cc2)N2[C@H](c3ccccc3)[C@H](c3ccccc3)OC(=O)[C@H]2[C@@H]1C(=O)N1CCCCCCC1)C(=O)OC	68*	.	.	-33%[38 µM]
Cc1noc(C)c1S(=O)(=O)N(C)C[C@@H]1OCCCC[C@@H](C)Oc2ccc(NS(C)(=O)=O)cc2C(=O)N([C@@H](C)CO)C[C@H]1C	-3	.	.	.
CCNC(=O)[C@H]1[C@H](CO)[C@H]2Cn3c(ccc(-c4ccccc4F)c3=O)[C@@H]1N2Cc1cccnc1	-14	.	.	.
CCN(CC)C(=O)[C@H]1C[C@H](CC(=O)NCc2ccc(OC)c(OC)c2)C(=O)N2CCc3c([nH]c4ccc(Cl)cc34)[C@]12C	27*	-5	1	-3%
CC(C)NC(=O)N1[C@H](CO)[C@@H]2c3ccccc3NC[C@@H]21	active	.	.	-6%[42 µM]
O=C(N[C@H]1CC[C@@H](CCn2cc(-c3ccccn3)nn2)O[C@@H]1CO)c1ccccc1	77*	.	.	41µM*
CC(C)NC(=O)Nc1ccc2c(c1)C(=O)N([C@H](C)CO)C[C@@H](C)[C@H](CN(C)C)OCCCC[C@@H](C)O2	-7	.	.	.
C[C@H]1CN([C@@H](C)CO)C(=O)c2cc(NC(=O)C3CC3)ccc2O[C@@H]1CN(C)C(=O)Nc1ccccc1	-12	.	.	.
CN1CCN(C(=O)C[C@H]2CC[C@H](NC(=O)Cc3ccccn3)[C@H](CO)O2)CC1	4	.	.	.
Cc1cccc(C(=O)Nc2cccc(NC(=O)c3ccccc3)c2)c1	-5	-4	-3	.
O=C(NCc1ccccn1)[C@@H]1[C@@H](CO)[C@@H]2Cn3c(ccc(C4=CCCC4)c3=O)[C@H]1N2Cc1cccnc1	9	.	.	.
O=C(C[C@@H]1CC[C@@H]2[C@H](COC[C@@H](O)CN2S(=O)(=O)c2cccc(Cl)c2)O1)NCCCN1CCOCC1	11	.	.	.
COC(=O)c1[nH]c2ccc(C)cc2c1NC(=O)c1ccccc1[N+](=O)[O-]	54*	0	1	-6%
C[C@H](CO)N1C[C@H](C)[C@H](CN(C)C(=O)NC2CCCCC2)Oc2ccc(NS(=O)(=O)c3cccs3)cc2CC1=O	59*	.	.	0%[42 µM]
COc1ccc(CN(C)C[C@H]2Oc3ccc(NC(=O)Nc4c(C)noc4C)cc3CC(=O)N([C@@H](C)CO)C[C@@H]2C)cc1	-7	.	.	.
C[C@H](CO)N1C[C@H](C)[C@@H](CN(C)Cc2ccccc2)Oc2ccc(NC(=O)NC3CCCCC3)cc2CC1=O	-19	.	.	.
COc1ccc(-c2cnc3c(c2)C(=O)N([C@H](C)CO)C[C@H](C)[C@H](CN(C)Cc2cccnc2)O3)cc1	104*	.	.	4%[42 µM]
N#C[C@@H]1[C@@H](c2ccc(-c3cccnc3)cc2)[C@H](CO)N1C(=O)C1CC1	-11	.	.	.
COc1cc(Cc2nccc3cc(OC)c(OC)cc23)c(NC(C)=O)cc1OC	-8	4	.	.
CCC(=O)N1[C@H](CN(CC)C(=O)c2ccccc2)[C@H](c2ccccc2)[C@@H]1CO	-8	.	.	.
Cc1cc(NC(c2cccnc2)c2ccc3cccnc3c2O)no1 (stereo not given)	63*	-7	0	11µM*
CCN(CC)CCCNc1nc2ccccc2c2[nH]c3ccc(OC)cc3c12	57*	-3	13	-34%
COc1cccc(S(=O)(=O)N[C@H]2C=C[C@H](CC(=O)NC3CCC3)O[C@@H]2CO)c1	-6	.	.	.
SMILES	ARNT-TACC3 inh	CAL PDZ FP-1	CAL PDZ FP-2	AlphaScreen ctr
COc1ccc(CN(C)C[C@@H]2Oc3ccc(NC(=O)Cn4cnnn4)cc3C(=O)N([C@@H](C)CO)C[C@H]2C)cc1	54*	.	.	-4%[42 µM]
C[C@@H]1CN([C@@H](C)CO)C(=O)c2cc(C#Cc3ccccn3)cnc2O[C@@H]1CN(C)Cc1ccncc1	-2	.	.	.
CN1CCN(C(=O)[C@H]2[C@H](CO)[C@H]3Cn4c(ccc(-c5cncnc5)c4=O)[C@H]3N2CC2CCCC2)CC1	-8	.	.	.
C[C@H](CO)N1C[C@H](C)[C@H](CN(C)C)Oc2cc(C#CC(C)(C)O)ccc2S1(=O)=O	-8	.	.	.
O=C(NCc1ccccn1)c1ccc(CS(=O)(=O)Cc2ccc(Cl)cc2)o1	13	-4	-1	.
COc1ccc(Nc2cc3n(c(=O)n2)CCc2cc(OC)c(OC)cc2-3)cc1	63*	.	-1	-29%
COc1ccccc1C(=O)Nc1ccccc1N1CCCCC1	14*	7	0	5%
Cc1cc(C(=O)N/N=C/c2cccc([N+](=O)[O-])c2)c(C)n1-c1ccccc1	-4	-5	-1	.
C[C@H](CO)N1C[C@H](C)[C@H](CN(C)Cc2ccc(Oc3ccccc3)cc2)Oc2ccc(NS(C)(=O)=O)cc2CC1=O	-3	.	.	.

Assay outcomes: PubChem BioAssay, Broad Institute
